Measurements from ChEMBL document CHEMBL1921792, “Synthesis and anticonvulsant activity of trans- and cis-2-(2,6-dimethylphenoxy)-N-(2- or 4-hydroxycyclohexyl)acetamides and their amine analogs” (Bioorg Med Chem, 2011).
Activity calls are given as the source filed them. The rule behind the calls is not given here.

Key:
Mus musculus [1] = assay: Anticonvulsant activity in mouse assessed as protection against maximal electric shock-induced seizures at 100 mg/kg, ip after 4 hrs; type: functional, organism-based; set-up: dose 100 mg/kg
Summary of the method: (§1)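 Phase I maximal electroshock screen in mice. Compound given ip as a suspension in 0.5% methylcellulose at 30, 100 or 300 mg/kg, tested at 30 min and 4 h. Small groups (1–8); result is number protected/number tested.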

Mus musculus [2] = assay: Anticonvulsant activity in mouse assessed as protection against maximal electric shock-induced seizures at 30 mg/kg, ip after 0.5 hrs; type: functional, organism-based; set-up: dose 30 mg/kg; summary of the method: as §1
Mus musculus [3] = assay: Anticonvulsant activity in mouse assessed as protection against maximal electric shock-induced seizures at 30 mg/kg, ip after 4 hrs; type: functional, organism-based; set-up: dose 30 mg/kg; summary of the method: as §1
Mus musculus [4] = assay: Anticonvulsant activity in mouse assessed as protection against maximal electric shock-induced seizures at 300 mg/kg, ip after 0.5 hrs; type: functional, organism-based; set-up: dose 300 mg/kg; summary of the method: as §1
Mus musculus [5] = assay: Anticonvulsant activity in mouse assessed as protection against maximal electric shock-induced seizures at 300 mg/kg, ip after 4 hrs; type: functional, organism-based; set-up: dose 300 mg/kg; summary of the method: as §1
Mus musculus [6] = assay: Anticonvulsant activity against subcutaneous pentylenetetrazole-induced seizures in mouse at 30 mg/kg, ip after 0.5 hrs; type: functional, organism-based; set-up: dose 30 mg/kg
Summary of the method: (§2)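 Phase I screen in mice. Compound given ip as a suspension in 0.5% methylcellulose, read at 30 min and 4 h. Pentylenetetrazole 85 mg/kg in 0.9% NaCl was injected sc into the posterior midline and animals watched ≥30 min. Protection meant no clonic spasm lasting ≥5 s. Groups of 1–8 animals; result is protected/tested.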

Mus musculus [7] = assay: Anticonvulsant activity against subcutaneous pentylenetetrazole-induced seizures in mouse at 30 mg/kg, ip after 4 hrs; type: functional, organism-based; set-up: dose 30 mg/kg; summary of the method: as §2
Mus musculus [8] = assay: Anticonvulsant activity against subcutaneous pentylenetetrazole-induced seizures in mouse at 100 mg/kg, ip after 4 hrs; type: functional, organism-based; set-up: dose 100 mg/kg; summary of the method: as §2
Mus musculus [9] = assay: Anticonvulsant activity against subcutaneous pentylenetetrazole-induced seizures in mouse at 300 mg/kg, ip after 0.5 hrs; type: functional, organism-based; set-up: dose 300 mg/kg; summary of the method: as §2
Mus musculus [10] = assay: Anticonvulsant activity against subcutaneous pentylenetetrazole-induced seizures in mouse at 300 mg/kg, ip after 4 hrs; type: functional, organism-based; set-up: dose 300 mg/kg; summary of the method: as §2
Mus musculus [11] = assay: Neurotoxicity in mouse assessed as inability to maintain equilibrium on rotarod at 30 mg/kg, ip after 0.5 hrs by rotarod test; type: toxicity, organism-based; set-up: dose 30 mg/kg, route intraperitoneal; details: in vivo
Summary of the method: (§3)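 Drug given ip to mice as a suspension in 0.5% methylcellulose. At the stated time after dosing, each mouse was placed on a 1 inch knurled rod turning at 6 rpm. Neurotoxicity = inability to stay balanced at least 1 min in each of three trials. Scored as animals toxic/animals tested in small groups.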

Mus musculus [12] = assay: Neurotoxicity in mouse assessed as inability to maintain equilibrium on rotarod at 100 mg/kg, ip after 0.5 hrs by rotarod test; type: toxicity, organism-based; set-up: dose 100 mg/kg, route intraperitoneal; details: in vivo; summary of the method: as §3
Mus musculus [13] = assay: Neurotoxicity in mouse assessed as inability to maintain equilibrium on rotarod at 300 mg/kg, ip after 0.5 hrs by rotarod test; type: toxicity, organism-based; set-up: dose 300 mg/kg, route intraperitoneal; details: in vivo; summary of the method: as §3
Mus musculus [14] = assay: Neurotoxicity in mouse assessed as inability to maintain equilibrium on rotarod at 30 mg/kg, ip after 4 hrs by rotarod test; type: toxicity, organism-based; set-up: dose 30 mg/kg, route intraperitoneal; details: in vivo; summary of the method: as §3
Mus musculus [15] = assay: Neurotoxicity in mouse assessed as inability to maintain equilibrium on rotarod at 100 mg/kg, ip after 4 hrs by rotarod test; type: toxicity, organism-based; set-up: dose 100 mg/kg, route intraperitoneal; details: in vivo; summary of the method: as §3
Mus musculus [16] = assay: Neurotoxicity in mouse assessed as inability to maintain equilibrium on rotarod at 300 mg/kg, ip after 4 hrs by rotarod test; type: toxicity, organism-based; set-up: dose 300 mg/kg, route intraperitoneal; details: in vivo; summary of the method: as §3
[17] = Neurotoxicity in ip dosed mouse assessed as inability to maintain equilibrium on rotarod by rotarod test; type: toxicity, organism-based; details: in vivo
Summary of the method: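 Mice dosed ip with a suspension in 0.5% methylcellulose, then placed on a 1 inch knurled plastic rod rotating at 6 rpm. Toxicity = failure to keep equilibrium for at least 1 min in each of three trials.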

Mus musculus [18] = assay: Anticonvulsant activity in ip dosed mouse assessed as protection against maximal electric shock-induced seizures; type: functional; details: Mus musculus, ip; read-out: ED50
Mus musculus [19] = organism: Mus musculus; assay: Protective index, ratio of TD50 for neurotoxicity in mouse to ED50 for inhibition of maximal electroshock-induced seizures in mouse; type: functional
Rattus norvegicus [20] = assay: Neurotoxicity in rat assessed as neurological deficit at 30 mg/kg, po after 0.25 hrs […]; type: toxicity, organism-based; set-up: dose 30 mg/kg, route oral; details: in vivo
Summary of the method: (§4)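 Rats given the compound, suspended in 0.5% methylcellulose, by the stated route and dose. Neurological deficit was recorded at the listed times as ataxia and loss of placing response and muscle tone. Reported as number of rats showing toxicity/number tested.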

Rattus norvegicus [21] = assay: Neurotoxicity in rat assessed as neurological deficit at 30 mg/kg, po after 0.5 hrs […]; type: toxicity, organism-based; set-up: dose 30 mg/kg, route oral; details: in vivo; summary of the method: as §4
Rattus norvegicus [22] = assay: Neurotoxicity in rat assessed as neurological deficit at 30 mg/kg, po after 1 hr […]; type: toxicity, organism-based; set-up: dose 30 mg/kg, route oral; details: in vivo; summary of the method: as §4
Rattus norvegicus [23] = assay: Neurotoxicity in rat assessed as neurological deficit at 30 mg/kg, po after 2 hrs […]; type: toxicity, organism-based; set-up: dose 30 mg/kg, route oral; details: in vivo; summary of the method: as §4
Rattus norvegicus [24] = assay: Neurotoxicity in rat assessed as neurological deficit at 30 mg/kg, po after 4 hrs by rotarod test; type: toxicity, organism-based; set-up: dose 30 mg/kg, route oral; details: in vivo; summary of the method: as §4
Mus musculus [25] = assay: Anticonvulsant activity in mouse assessed as protection against maximal electric shock-induced seizures at 90 mg/kg, ip after 0.25 hrs; type: functional, organism-based; set-up: dose 90 mg/kg
Summary of the method: (§5)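 Time-to-peak-effect assay: MES protection read at 0.25–4 h after dosing. Mice ip (60–130 mg/kg), rats po (15 or 30 mg/kg) or ip (30 mg/kg). Groups of 4–8; result is protected/tested.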

Mus musculus [26] = assay: Anticonvulsant activity in mouse assessed as protection against maximal electric shock-induced seizures at 90 mg/kg, ip after 0.5 hrs; type: functional, organism-based; set-up: dose 90 mg/kg; summary of the method: as §5
Mus musculus [27] = assay: Anticonvulsant activity in mouse assessed as protection against maximal electric shock-induced seizures at 90 mg/kg, ip after 1 hr; type: functional, organism-based; set-up: dose 90 mg/kg; summary of the method: as §5
Mus musculus [28] = assay: Anticonvulsant activity in mouse assessed as protection against maximal electric shock-induced seizures at 90 mg/kg, ip after 4 hrs; type: functional, organism-based; set-up: dose 90 mg/kg; summary of the method: as §5
Mus musculus [29] = assay: Neurotoxicity in mouse assessed as inability to maintain equilibrium on rotarod at 90 mg/kg, ip after 24 hrs using rotarod test; type: toxicity, organism-based; set-up: dose 90 mg/kg, route intraperitoneal; details: in vivo; summary of the method: as §3
Mus musculus [30] = assay: Anticonvulsant activity in mouse assessed as protection against maximal electric shock-induced seizures at 70 mg/kg, ip after 0.5 hrs; type: functional, organism-based; set-up: dose 70 mg/kg; summary of the method: as §5
Mus musculus [31] = assay: Anticonvulsant activity in mouse assessed as protection against maximal electric shock-induced seizures at 70 mg/kg, ip after 1 hr; type: functional, organism-based; set-up: dose 70 mg/kg; summary of the method: as §5
Mus musculus [32] = assay: Anticonvulsant activity in mouse assessed as protection against maximal electric shock-induced seizures at 70 mg/kg, ip after 2 hrs; type: functional, organism-based; set-up: dose 70 mg/kg; summary of the method: as §5
Mus musculus [33] = assay: Anticonvulsant activity in mouse assessed as protection against maximal electric shock-induced seizures at 60 mg/kg, ip after 0.25 hrs; type: functional, organism-based; set-up: dose 60 mg/kg; summary of the method: as §5
Mus musculus [34] = assay: Anticonvulsant activity in ip dosed mouse assessed as time to show peak effect of protection against maximal electric shock-induced seizures; type: functional; summary of the method: as §5

Cc1cccc(C)c1OCC(=O)N[C@H]1CCCC[C@@H]1O.O=C(O)C(O)C(O)C(=O)O
Activity (Mus musculus [1]): inactive | Activity (Mus musculus [2]): inactive | Activity (Mus musculus [3]): inactive | Activity (Mus musculus [4]): Active | Activity (Mus musculus [5]): inactive | Activity (Mus musculus [6]): inactive | Activity (Mus musculus [7]): inactive | Activity (Mus musculus [8]): inactive | Activity (Mus musculus [9]): inactive | Activity (Mus musculus [10]): inactive | Activity (Mus musculus [11]): Non-toxic | Activity (Mus musculus [12]): Non-toxic | Activity (Mus musculus [13]): Non-toxic | Activity (Mus musculus [14]): Non-toxic | Activity (Mus musculus [15]): Non-toxic | Activity (Mus musculus [16]): Non-toxic | TD50 [17]: 68.7 mg/kg | ED50 (Mus musculus [18]): 35.5 mg/kg | Ratio TD50/ED50 (Mus musculus [19]): 1.937 | Activity (Rattus norvegicus [20]): Non-toxic | Activity (Rattus norvegicus [21]): Non-toxic | Activity (Rattus norvegicus [22]): Non-toxic | Activity (Rattus norvegicus [23]): Non-toxic | Activity (Rattus norvegicus [24]): Non-toxic | Activity (Mus musculus [25]): Active | Activity (Mus musculus [26]): Active | Activity (Mus musculus [27]): inactive | Activity (Mus musculus [28]): inactive | Activity (Mus musculus [29]): Non-toxic | Activity (Mus musculus [30]): inactive | Activity (Mus musculus [31]): inactive | Activity (Mus musculus [32]): inactive | Activity (Mus musculus [33]): Active | Time (Mus musculus [34]): 0.25 h
